# Compound activity: PubChem, several laboratories
# The sample as a whole holds a higher share of hits than the screen did.
# XBP1 UPR activ: activators of adaptive arm of unfolded protein response (XBP1); CHO-XBP1 luciferase reporter, IRE1-XBP1 UPR activation, luminescence; percent of tunicamycin response, DMSO as zero; activation, % at 20 µM; actives 0.33% (n = 330,000);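 active means versus positive control, 20 µM dose yields 30% or more activation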;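 further: 100% = tunicamycin at 10 µg/mL and 0% = DMSO only wells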
#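 Material: IRE1-XBP1 luciferase reporter CHO line / Quantity: one thousand reporter cells per well / Buffer or medium: F12 with 10% serum / Compound: 20 µM single concentration, DMSO 1% / Times: 6 h treatment, 37 °C / Detection: Steady-Glo luciferase glow luminescence, 10 min after reagent addition / Benchmarks: tunicamycin high, DMSO low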
# 697 NFkB inh: inhibitors of the PMA/ionomycin-induced NF-kB reporter in 697 B cells; 697 B-cell NF-kB luciferase reporter, 16 h; inhibition, % at 4 µM; actives 0.33% (n = 330,000); in the data active means inhibition above about 35%
# Jurkat NFkB inh: lowers PMA/ionomycin-induced NF-kB signal in Jurkat cells | PMA/ionomycin-induced NF-kB luciferase reporter, luminescence | inhibition, % at 4 µM | actives 0.53% (n = 330,000) | AID 435003; in the data active means inhibition above about 50%
# CHOP UPR activ: activators of apoptotic arm of unfolded protein response (CHOP); CHO-CHOP luciferase reporter, UPR activation, luminescence; percent of tunicamycin response over DMSO baseline; actives 0.34% (n = 330,000); activation, % at 10 µM; AID 449763;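 active means at 10 µM dose, activation of 40% or more, normalized to positive control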;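 further: 100% = tunicamycin at 10 µg/mL and 0% = DMSO alone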
#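 System: CHO-CHOP luciferase reporter cell line; amount: 500 cells/well; buffer or medium: F12 medium containing 10% fetal bovine serum; incubation: 6 h compound exposure at 37 °C after overnight seeding; measured by: luciferase luminescence after 10 min with Steady-Glo reagent; evaluation: % reporter activation, DMSO baseline versus tunicamycin full activation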
# CHOP inh: CHOP inhibition in unfolded protein response; CHO-K1 CHOP-promoter luciferase, tunicamycin-induced, 15-18 h; inhibition, % at 10 µM; actives 3.8% (n = 220,000); AID 2732;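 active means compounds that reduced the stress-induced luciferase reporter signal by more than about 70% of percent inhibition, limit read from the data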;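 further: 0% = tunicamycin plus vehicle and 100% = wells without tunicamycin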
# CHOP inh conf: confirmation of CHOP induction inhibitors; shares compounds with CHOP inh; CHO-CHOP promoter luciferase reporter, tunicamycin-induced, luminescence; inhibition, % at 10 µM; actives 45% (n = 2,100); AID 504437;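 active means mean of three repeat readings of reporter signal inhibition above a set limit, cut at about 70% in these data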;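 further: 0% = tunicamycin plus vehicle and 100% = wells lacking tunicamycin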
# Jurkat NFkB conf: lowers PMA/ionomycin-induced NF-kB signal in Jurkat cells. actives 27% (n = 2,700). Jurkat NF-kB luciferase, 16 h. shares compounds with Jurkat NFkB inh. inhibition, % at 4 µM;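 active means inhibition reaching about 45% at 4 µM in either replicate, limit read from the data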;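 further: plate controls were PMA/ionomycin stimulated DMSO wells for no effect and unstimulated DMSO wells for full effect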
# 697 NFkB conf: lowers PMA/ionomycin-induced NF-kB signal in 697 B cells | shares compounds with 697 NFkB inh | 697 B-cell NF-kB luciferase, 16 h | inhibition, % at 4 µM | actives 35% (n = 2,000) | AID 449746; in the data active means inhibition mostly above about 28%, no sharp cut-off; inactive means mostly below about 22%
# CHOP UPR conf: confirmation of apoptotic unfolded protein response (CHOP) activators | actives 64% (n = 1,000) | shares compounds with CHOP UPR activ | CHO-CHOP cells, CHOP-luciferase reporter luminescence; percent of tunicamycin response, DMSO as zero | activation, % at 10 µM | AID 463112; in the data active means activation above about 33%;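 further: 0% = DMSO wells and 100% = tunicamycin 10 µg/mL wells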
# * = called active by the depositor; x = no result shown.
SMILES,XBP1 UPR activ,697 NFkB inh,Jurkat NFkB inh,CHOP UPR activ,CHOP inh,CHOP inh conf,697 NFkB conf,others
COc1ccc(Cl)cc1Nc1nc(NCCO)nc(N2CCCCC2)n1,3,9,4,2,x,x,x,
Cc1cc(-c2nc(C)c(-c3nnc(SCC(=O)Nc4cc(Cl)cc(Cl)c4)n3C)s2)no1,0,9,1,-1,8,x,x,
Cc1ccc(C2=NN(S(C)(=O)=O)C(c3ccc4c(c3)OCO4)C2)cc1 (centres undefined),1,-259,-175,3,3,x,-276,Jurkat NFkB conf=-111
COc1ccc(/C=C2/SC(=S)N(CCCC(=O)Nc3ccc(O)cc3)C2=O)cc1,-3,71*,-16,-6,99*,118*,79*,
COc1cnc(-c2ccccc2)nc1Oc1ccccc1C,-3,-5,-3,-3,14,x,x,
Cc1cc(C(=O)OCC(=O)N2CCN(C(=O)c3ccco3)CC2)c(C)n1-c1ccc(F)cc1,1,-27,-16,0,53,x,x,
CCc1ccc(/C=C2\SC(=S)N(CCCC(=O)Nc3ccccn3)C2=O)cc1,-9,76*,14,-10,102*,126*,58*,
COc1ccc(OCc2cccc(C(=O)Nn3cc([N+](=O)[O-])cn3)c2)cc1,-7,93*,-11,-11,98*,123*,83*,
COc1ccc(C(C(=O)NC2CCCCC2)N(C(=O)CCl)c2ccc(Cl)cc2)cc1 (centres undefined),-4,92*,76*,1,107*,27,19*,Jurkat NFkB conf=20
COc1ccc(/C=C2\SC(=S)N(CCCC(=O)Nc3ccc(O)cc3)C2=O)cc1,-2,69*,-5,-7,99*,112*,75*,
Cc1ccc(-c2nc3cc(N)ccc3o2)cc1,-2,-265,-202,-1,102*,60,-193,Jurkat NFkB conf=-82
COc1ccc(CN(CC(O)COc2cccc3[nH]cc(C)c23)C(C)(C)C)cc1 (centres undefined),5,7,0,-1,x,x,x,
CC(C)(C)c1ccc(Cn2cnc(-c3ccc([N+](=O)[O-])cc3)c2)cc1,5,-34,-42,7,70,x,x,
Cc1ccc(NC(=O)O/N=C/c2c(C)nn(C(C)(C)C)c2C)cc1Cl,-11,63*,14,-10,99*,120*,78*,
COc1ccc2c(c1)CCc1c(C(=O)NCCc3ccc(OC)c(OC)c3)noc1-2,-2,10,5,0,3,x,x,
Oc1ccccc1-c1cc(-c2ccc(F)cc2)n[nH]1,1,-272,-164,7,x,x,-236,Jurkat NFkB conf=-100
O=C(N/N=C/c1ccc(Cl)cc1Cl)c1n[nH]c2c1CCCC2,5,-127,16,8,14,x,x,
Cc1nn(-c2ccccc2)c2c1C(O)n1c(nc3ccccc31)S2 (centres undefined),3,-5,3,2,0,x,x,
COc1ccc(Oc2cn[nH]c2-c2ccc(OCC(=O)NN)cc2O)cc1,-1,21,-18,-2,x,x,x,
C#CC(=O)N(c1ccc(OC)c(OC)c1)C(C(=O)NC1CCCC1)c1cccs1 (centres undefined),-9,101*,100*,-9,109*,122*,102*,Jurkat NFkB conf=85*
COc1ccc2cc(-c3ccccc3)ncc2c1,-4,-327,-202,0,x,x,-303,Jurkat NFkB conf=-131
COC(=O)c1cn[nH]c1NC(=S)Nc1ccc(Cl)c(Cl)c1,-2,-420,-278,3,97*,24,-215,Jurkat NFkB conf=-109
O=C(Nc1ccc(N2CCCC2)cc1)c1ccc(Br)cc1,-1,-30,-23,6,x,x,x,
CCCCCCn1c(-c2ccco2)nc2oc3cc(OC)ccc3c(=O)c2c1=O,2,42*,7,0,96*,107*,35*,
Cc1ccc(C(=O)Nc2nc3c(s2)CCCC3)o1,-2,-197,-155,-1,16,x,x,Jurkat NFkB conf=-87
SMILES,XBP1 UPR activ,697 NFkB inh,Jurkat NFkB inh,CHOP UPR activ,CHOP inh,CHOP inh conf,697 NFkB conf,others
OCCCNc1cc(-c2ccnc(Nc3cccc(Cl)c3)n2)ccn1,-5,85*,99*,2,103*,107*,91*,Jurkat NFkB conf=100*
COc1cccc(NC(=O)CSc2nnc(-c3cc(C)n(-c4ccccc4)c3C)o2)c1,-4,71*,-6,-8,98*,85*,17,
CCNC(=S)Nc1ccc(S(=O)(=O)Nc2cc(C)nc(C)n2)cc1,0,4,4,-1,-3,x,x,
Cn1c(-c2cccc(OCc3ccccc3)c2)nc2c1c(=O)[nH]c(=O)n2Cc1ccccc1,16,5,-6,76*,106*,79*,x,CHOP UPR conf=144*
CCOC(=O)c1ccc(N2C(=O)C=CC2=O)cc1,-4,-2,2,47*,112*,-37,x,CHOP UPR conf=33*
Cc1ccc(N=Nc2[nH]c3ccccc3c2O)cc1,0,-29,-37,1,-20,x,x,
C#CC(=O)N(c1cccc(OC)c1)C(C(=O)NC1CCCC1)c1cccs1 (centres undefined),-11,103*,99*,-10,108*,119*,100*,Jurkat NFkB conf=94*
O=[N+]([O-])c1cccc(-c2nc(-c3ccccc3)no2)c1,1,-117,-105,3,46,x,x,
O=C(O)CSCC(=O)Nc1ccc(C2CCCCC2)cc1,-5,90*,63*,-8,99*,108*,83*,Jurkat NFkB conf=78*
CC(C)(C)C1C/C(=C/c2ccccn2)C(=O)/C(=C/c2ccccn2)C1 (centres undefined),-7,105*,100*,-9,109*,137*,-124,Jurkat NFkB conf=-5
N#C/C(=C/c1ccc(N2CCCCCC2)o1)c1ccc(Cl)cc1,-1,-12,17,92*,103*,31,x,CHOP UPR conf=17
COC(=O)C1CCN(C(=O)COC(=O)/C=C/c2ccc(O)c(OC)c2)CC1,-3,8,-2,-1,x,x,x,
COc1cc(-c2noc(C)c2C(=O)NCCc2c[nH]c3ccccc23)cc(OC)c1OC,5,14,3,0,x,x,x,
CCN1/C(=C/C(C)=C/c2sc3ccccc3[n+]2CC)Sc2ccccc21,-11,49*,93*,-9,110*,141*,7,Jurkat NFkB conf=78*
CC1=CC(C)(C)Nc2ccc(OC(=O)CCN3C(=O)c4ccccc4C3=O)cc21,-7,41*,15,-5,108*,-220,14,
